Measurements: ChEMBL document CHEMBL3865853, “Synthesis and Bioevaluation of 3,6-Diaryl-[1,2,4]triazolo[4,3-b] Pyridazines as Antitubulin Agents” (ACS Med Chem Lett, 2016)
Active and inactive are the calls of the source. The rule behind the calls is not given here.

Assays:
[1] = Cytotoxicity against human SGC7901 cells assessed as reduction in cell viability after 24 hrs by MTT assay; assay type: functional, cell-based; conditions: SGC-7901, 24 h
Summary of the method: (§1)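 MTT viability assay on A549, HT-1080 and SGC-7901 cells; IC50 as concentration giving 50% inhibition; each experiment run in triplicate.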

[2] = Cytotoxicity against human HT1080 cells assessed as reduction in cell viability after 24 hrs by MTT assay; assay type: functional, cell-based; conditions: HT-1080, 24 h; summary of the method: as §1
[3] = Cytotoxicity against human A549 cells assessed as reduction in cell viability after 24 hrs by MTT assay; assay type: functional, cell-based; conditions: A549, 24 h; summary of the method: as §1
[4] = test system: A549; assay: Inhibition of alpha-tubulin polymerization in human A549 cells assessed as destruction of tubulin network at 2 times IC50 after 12 hrs by DAPI/FITC-dual staining based fluorescence microscopic analysis; assay type: cell-based
Summary of the method: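 Indirect immunofluorescence of microtubule network in cultured A549 cells after treatment at 2-fold IC50 concentrations; DMSO-treated cells as vehicle control.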

[5] = (§2) Inhibition of pig brain tubulin polymerization measured at 1 min intervals for 90 mins by spectrophotometric analysis; design: species or system Sus scrofa
Summary of the method: (§3)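 Purified tubulin incubated at room temperature with test agent (0.33–10 μM range used), paclitaxel 5.0 μM, or DMSO vehicle; polymerization followed, IC50 derived; mean ± SD of three experiments in triplicate.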

[6] = species: Sus scrofa; assay: as §2; summary of the method: as §3
[7] = Cell cycle arrest in human A549 cells assessed as accumulation in G2/M phase after 12 hrs by propidium iodide-staining based FACS analysis; assay type: functional
[8] = Cell cycle arrest in human A549 cells assessed as accumulation in G2/M phase at 0.016 uM by propidium iodide-staining based FACS analysis; assay type: functional; conditions: TDE = time-dependent effect
[9] = Cell cycle arrest in human A549 cells assessed as accumulation in G2/M phase at 0.018 uM by propidium iodide-staining based FACS analysis; assay type: functional

IC50 [5] | Structure (SMILES) | IC50 [1] | IC50 [2] | IC50 [3] | inhibition [4] | inhibition [6] | Activity [7] | Activity [8] | Activity [9]
 | COc1cc(-c2nnc3ccc(-c4ccc([N+](=O)[O-])cc4)nn23)cc(OC)c1OC | 2380 nM | 4940 nM | 3850 nM |  |  |  |  | 
 | COc1ccc(-c2nnc3ccc(-c4ccc(C)cc4)nn23)c(OC)c1OC | 4530 nM | 170 nM | 10400 nM |  |  |  |  | 
 | COc1cc(-c2nnc3ccc(-c4ccc(C(F)(F)F)cc4)nn23)cc(OC)c1OC | 2210 nM | 1860 nM | 10400 nM |  |  |  |  | 
 | COc1cc(-c2nnc3ccc(-c4cccc([N+](=O)[O-])c4)nn23)cc(OC)c1OC | 86400 nM | 50000 nM | 90500 nM |  |  |  |  | 
 | COc1cc(-c2nnc3ccc(-c4cccc(N)c4)nn23)cc(OC)c1OC | 980 nM | 390 nM | 2980 nM |  |  |  |  | 
 | COc1cc(-c2nnc3ccc(-c4ccc(Cl)cc4)nn23)cc(OC)c1OC | 25 nM | 450 nM | 51 nM |  |  |  |  | 
 | COc1ccc(-c2ccc3nnc(-c4ccc(OC)c(OC)c4OC)n3n2)cc1N | 910 nM | 920 nM | 2620 nM |  |  |  |  | 
 | COc1cc(-c2nnc3ccc(-c4ccc(SC)cc4)nn23)cc(OC)c1OC | 98 nM | 73 nM | 280 nM |  |  |  |  | 
 | COc1cc(-c2nnc3ccc(-c4ccc(F)cc4)nn23)cc(OC)c1OC | 2020 nM | 21 nM | 2180 nM |  |  |  |  | 
 | COc1ccc(-c2ccc3nnc(-c4cc(OC)c(OC)c(OC)c4)n3n2)cc1F | 4170 nM | 1690 nM | 4230 nM |  |  |  |  | 
 | COc1ccc(-c2ccc3nnc(-c4ccc(OC)c(OC)c4OC)n3n2)cc1[N+](=O)[O-] | 9140 nM | 18200 nM | 11400 nM |  |  |  |  | 
 | COc1cc(-c2nnc3ccc(-c4ccc(Br)cc4)nn23)cc(OC)c1OC | 1280 nM | 150 nM | 780 nM |  |  |  |  | 
1800 nM | COc1ccc(-c2ccc3nnc(-c4cc(OC)c(OC)c(OC)c4)n3n2)cc1N | 14 nM | 12 nM | 8 nM | Active | Dose-dependent effect | Dose-dependent effect | Tde | 
 | COc1cc(-c2nnc3ccc(-c4cccc(Cl)c4)nn23)cc(OC)c1OC | 63100 nM | 60500 nM | 47900 nM |  |  |  |  | 
 | COc1ccc(/C=C\c2cc(OC)c(OC)c(OC)c2)cc1O [COMBRETASTATIN A4] | 12 nM | 9 nM | 9 nM | Active | Dose-dependent effect |  |  | Active
 | COc1cc(-c2nnc3ccc(-c4ccc(C#N)cc4)nn23)cc(OC)c1OC | 30900 nM | 33500 nM | 51600 nM |  |  |  |  | 
 | COc1cc(-c2nnc3ccc(-c4cccc(Br)c4)nn23)cc(OC)c1OC | 59000 nM | 54500 nM | 52200 nM |  |  |  |  | 
 | COc1cc(-c2nnc3ccc(-c4ccc(C)cc4)nn23)cc(OC)c1OC | 16 nM | 140 nM | 23 nM |  |  |  |  | 
 | COc1ccc(-c2ccc3nnc(-c4cc(OC)c(OC)c(OC)c4)n3n2)cc1[N+](=O)[O-] | 2280 nM | 6850 nM | 4570 nM |  |  |  |  | 
 | COc1ccc(-c2ccc3nnc(-c4cc(OC)c(OC)c(OC)c4)n3n2)cc1 | 260 nM | 17 nM | 51 nM |  |  |  |  | 
 | COc1ccc(-c2ccc3nnc(-c4ccc(OC)c(OC)c4OC)n3n2)cc1 | 420 nM | 5570 nM | 6980 nM |  |  |  |  | 
 | COc1cc(-c2nnc3ccc(-c4ccc(N)cc4)nn23)cc(OC)c1OC | 1230 nM | 1620 nM | 2350 nM |  |  |  |  | 
